What was measured:
Type in all cases: in vivo
[1] = system: mice; test: Carrageenan-induced paw edema model; settings: dose 10 mg/kg
Method in brief: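 Thirty BALB-c mice randomised into five groups of six. Paw volume by digital plethysmometer at 0, 1, 2, 3, 4 and 5 h; percent inhibition from paw-volume increase, control versus treated. ANOVA/Dunnett's.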

[2] = system: mice (BALB-c); test: Acetic acid-induced writhing assay; settings: 10 mg/kg i.p.
Method in brief: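 BALB-c mice of either sex (18–22 g), fasted 2 h, six per group. Writhes counted starting 5 min after acid; percent analgesic effect derived. Mean ± S.E.M., ANOVA with Dunnett's test versus negative control.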

[3] = system: mice (BALB-c); test: Hot plate assay; settings: dose 10 mg/kg

SMILES | paw volume ([1]; 1 h) | paw volume ([1]; 2 h) | paw volume ([1]; 3 h) | paw volume ([1]; 4 h) | paw volume ([1]; 5 h) | no. of writhing (20 min) [2] | latency of nociceptive response ([3]; 0 min) | latency of nociceptive response ([3]; 30 min) | latency of nociceptive response ([3]; 60 min) | latency of nociceptive response ([3]; 90 min) | latency of nociceptive response ([3]; 120 min)
O=C(O)Cc1ccccc1Nc1c(Cl)cccc1Cl [diclofenac–Na, diclofenac sodium] | 2.283 ± 0.201 | 2.142 ± 0.105 | 2.004 ± 0.224 | 2.010 ± 0.185 | 2.019 ± 0.022 |  |  |  |  |  | 
COc1ccc2c(c1)c(CC(=O)O)c(C)n2C(=O)c1ccc(Cl)cc1 [indomethacin] | 2.462 ± 0.032 | 2.207 ± 0.218 | 2.100 ± 0.122 | 2.128 ± 0.370 | 2.184 ± 0.632 | 17.04 ± 1.22 |  |  |  |  | 
COc1cccc(C2(O)CCCCC2CN(C)C)c1 (stereo not shown) [tramal, tramadol] |  |  |  |  |  |  | 10.32 ± 0.57 s | 26.22 ± 1.07 s | 25.45 ± 2.52 s | 20.37 ± 0.88 s | 20.07 ± 1.66 s
